The molecules below were run against T1, Adenosine receptor A1 (Homo sapiens) (UniProt P30542) (assay: Displacement of [3H]DPCPX from human adenosine A1 receptor expressed in CHO cell membranes assessed as kinetic rate index by measuring ratio of binding at earlier and later time points by competition association assay).
T1 sequence (whole entry): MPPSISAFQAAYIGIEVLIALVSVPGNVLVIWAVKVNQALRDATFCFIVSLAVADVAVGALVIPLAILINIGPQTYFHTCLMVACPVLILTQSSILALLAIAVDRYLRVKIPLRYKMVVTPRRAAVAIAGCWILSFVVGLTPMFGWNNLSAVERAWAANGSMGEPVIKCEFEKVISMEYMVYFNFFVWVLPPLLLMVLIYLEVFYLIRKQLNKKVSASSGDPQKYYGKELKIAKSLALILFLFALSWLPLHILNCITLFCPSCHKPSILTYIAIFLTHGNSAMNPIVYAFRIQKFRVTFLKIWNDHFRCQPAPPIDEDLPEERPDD
Summary of the method: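 Dual-point competition association assay with [3H]DPCPX on CHO membranes stably expressing hA1. Specific binding is read at two time points in the presence of the test ligand. KRI is the ratio of binding at the earlier to the later time point (n = 2; both values reported).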

Row | Ratio | SMILES
1 | 1.22 | COc1ccc(-c2nc(CSc3nc(N)c(C#N)c(-c4ccc(OC)cc4)c3C#N)cs2)cc1
2 | 1.25 | COc1ccc(-c2c(C#N)c(N)nc(SCc3csc(-c4ccc(C)cc4)n3)c2C#N)cc1

Each molecule was assayed against T1, Adenosine receptor A1 (Homo sapiens) (assay: Displacement of [3H]DPCPX from human adenosine A1 receptor expressed in CHO cell membranes at 1 uM by competition association assay).

Row | SMILES | inhibition [%]
3 | CC(=O)Nc1ccc(-c2nc(SCc3cccc(CCC(=O)N(C)CCN(C)C)n3)nc(N)c2C#N)cc1 | < 80
4 | N#Cc1c(N)nc(SCc2csc(-c3ccc(Cl)cc3)n2)nc1-c1ccc(OC(F)(F)F)cc1 | > 80
5 | N#Cc1c(N)nc(SCc2csc(-c3ccccc3F)n2)c(C#N)c1-c1ccc(O)cc1 | > 80
6 | N#Cc1c(N)nc(SCc2csc(N3CCOCC3)n2)nc1-c1ccc2c(c1)OCO2 | > 80
7 | N#Cc1c(N)nc(SCc2ccccc2[N+](=O)[O-])nc1-c1ccccc1 | > 80
8 | N#Cc1c(N)nc(SCc2coc(-c3cccc(F)c3)n2)nc1-c1ccc2c(c1)OCO2 | > 80
9 | N#Cc1c(N)nc(SCc2coc(-c3ccc(F)cc3)n2)c(C#N)c1-c1ccc(O)cc1 | > 80
10 | N#Cc1c(N)nc(SCc2csc(-c3ccc(Cl)cc3)n2)nc1-c1ccc(OCCO)cc1 | > 80
11 | CC(=O)Nc1ccc(-c2nc(SCc3csc(-c4ccc(Cl)cc4)n3)nc(N)c2C#N)cc1 | > 80
12 | N#Cc1c(N)nc(SCc2coc(-c3ccc(Cl)cc3)n2)c(C#N)c1-c1ccc(O)cc1 | > 80
13 | N#Cc1c(N)nc(SCc2csc(-c3ccc(Cl)cc3)n2)nc1-c1ccc(O)cc1 | > 80
14 | N#Cc1c(N)nc(SCc2csc(-c3ccc4c(c3)OCO4)n2)nc1-c1ccc2c(c1)OCO2 | > 80
15 | Cc1ccc(-c2nc(SCc3csc(-c4ccc(Cl)cc4)n3)nc(N)c2C#N)cc1 | < 80
16 | COc1ccc(-c2c(C#N)c(N)nc(SCc3csc(-c4ccccc4F)n3)c2C#N)cc1 | > 80
17 | COc1ccc(-c2nc(CSc3nc(N)c(C#N)c(-c4ccc(O)cc4)c3C#N)cs2)cc1 | > 80
18 | N#Cc1c(N)nc(SCc2csc(-c3ccc(F)cc3)n2)c(C#N)c1-c1ccc(O)cc1 | > 80
19 | N#Cc1c(N)nc(SCc2coc(-c3cccc(F)c3)n2)c(C#N)c1-c1ccc(O)cc1 | > 80
20 | CC(=O)Nc1ccc(-c2nc(SCc3cccc(CCC(=O)N4CCN(CCN5CCCC5)CC4)n3)nc(N)c2C#N)cc1 | < 80
21 | N#Cc1c(N)nc(SCc2csc(-c3cccc(F)c3)n2)c(C#N)c1-c1ccc(O)cc1 | > 80
22 | N#Cc1c(N)nc(SCc2coc(-c3ccc(F)cc3)n2)nc1-c1ccc2c(c1)OCO2 | > 80
23 | CN(C)c1ccc(-c2nc(SCc3csc(-c4ccc(Cl)cc4)n3)nc(N)c2C#N)cc1 | > 80
24 | N#Cc1c(N)nc(SCc2csc(-c3ccccc3Cl)n2)nc1-c1ccc2c(c1)OCO2 | > 80
25 | N#Cc1c(N)nc(SCc2nc(-c3ccc(Cl)cc3)sc2Br)c(C#N)c1-c1ccc2c(c1)OCO2 | > 80
26 | CCOc1ccc(-c2nc(SCc3csc(-c4ccc(Cl)cc4)n3)nc(N)c2C#N)cc1 | < 80

Row | SMILES | inhibition [%]
27 | COc1ccc(-c2c(C#N)c(N)nc(SCc3csc(-c4cccc(F)c4)n3)c2C#N)cc1 | > 80
28 | N#Cc1c(N)nc(SCc2csc(C3CCCCC3)n2)nc1-c1ccc2c(c1)OCO2 | > 80
29 | N#Cc1c(N)nc(SCc2csc(-c3cccc(Cl)c3)n2)c(C#N)c1-c1ccc(O)cc1 | > 80
30 | N#Cc1c(N)nc(SCc2csc(-c3ccc(Cl)cc3)n2)nc1-c1ccccc1 | > 80
31 | N#Cc1c(N)nc(SCc2csc(-c3ccccc3Cl)n2)c(C#N)c1-c1ccc(O)cc1 | > 80
32 | N#Cc1c(N)nc(SCc2ccccc2[N+](=O)[O-])nc1-c1ccc2c(c1)OCO2 | > 80
33 | CC(=O)Nc1ccc(-c2nc(SCc3cccc(CCC(=O)N4CCN(CCN(C(C)C)C(C)C)CC4)n3)nc(N)c2C#N)cc1 | < 80
34 | COc1ccc(-c2nc(SCc3coc(-c4cccc(F)c4)n3)nc(N)c2C#N)cc1 | < 80
35 | CCNCCN1CCN(C(=O)CCc2cccc(CSc3nc(N)c(C#N)c(-c4ccc(NC(C)=O)cc4)n3)n2)CC1 | < 80
36 | COc1ccc(-c2c(C#N)c(N)nc(SCc3coc(-c4ccc(F)cc4)n3)c2C#N)cc1 | > 80
37 | N#Cc1c(N)nc(SCc2csc(-c3cccc(F)c3)n2)nc1-c1ccc2c(c1)OCO2 | > 80
38 | N#Cc1c(N)nc(SCc2nc(-c3ccc(Cl)cc3)sc2Cl)c(C#N)c1-c1ccc2c(c1)OCO2 | > 80
39 | N#Cc1c(N)nc(SCc2csc(-c3ccccc3)n2)c(C#N)c1-c1ccc(O)cc1 | > 80
40 | COc1ccc(-c2c(C#N)c(N)nc(SCc3coc(-c4ccc(Cl)cc4)n3)c2C#N)cc1 | > 80
41 | N#Cc1c(N)nc(SCc2csc(N3CCOCC3)n2)c(C#N)c1-c1ccc(O)cc1 | > 80
42 | N#Cc1c(N)nc(SCc2cscn2)nc1-c1ccc2c(c1)OCO2 | > 80
43 | COc1ccc(-c2nc(SCc3csc(-c4ccc(Cl)cc4)n3)nc(N)c2C#N)cc1 | < 80
44 | Cc1ccc(-c2nc(CSc3nc(N)c(C#N)c(-c4ccc(O)cc4)c3C#N)cs2)cc1 | > 80
45 | N#Cc1c(N)nc(SCc2csc(-c3ccccc3F)n2)nc1-c1ccc2c(c1)OCO2 | > 80
46 | CC(=O)Nc1ccc(-c2nc(SCc3cccc(CCC(=O)N4CCN(CCCCN5CCC(C)CC5)CC4)n3)nc(N)c2C#N)cc1 | < 80
47 | N#Cc1c(N)nc(SCc2csc(-c3ccc(Br)cc3)n2)c(C#N)c1-c1ccc(O)cc1 | > 80
48 | N#Cc1c(N)nc(SCc2csc(-c3ccc(Cl)c(Cl)c3)n2)c(C#N)c1-c1ccc(O)cc1 | > 80
49 | CC(=O)Nc1ccc(-c2nc(SCc3cccc(CCC(=O)N4CCN(C)CC4)n3)nc(N)c2C#N)cc1 | < 80
50 | COc1ccc(-c2c(C#N)c(N)nc(SCc3csc(-c4ccc(C)cc4)n3)c2C#N)cc1 | > 80

Next, values leading:

Row | inhibition [%] | SMILES
51 | > 80 | Cc1ccc(-c2nc(CSc3nc(N)c(C#N)c(-c4ccc5c(c4)OCO5)n3)cs2)cc1
52 | < 80 | N#Cc1c(NC2CCCCC2)nc(SCc2csc(-c3ccc(Cl)cc3)n2)nc1-c1ccc2c(c1)OCO2
53 | > 80 | N#Cc1c(N)nc(SCc2csc(-c3ccc(Br)cc3)n2)nc1-c1ccc2c(c1)OCO2
54 | > 80 | N#Cc1c(N)nc(SCc2csc(-c3ccc([N+](=O)[O-])cc3)n2)nc1-c1ccc2c(c1)OCO2
55 | < 80 | CC(C)Nc1nc(SCc2csc(-c3ccc(Cl)cc3)n2)nc(-c2ccc3c(c2)OCO3)c1C#N
56 | > 80 | N#Cc1c(N)nc(SCc2csc(-c3ccc(Cl)c(Cl)c3)n2)nc1-c1ccc2c(c1)OCO2
57 | < 80 | N#Cc1c(NCCc2ccccc2)nc(SCc2csc(-c3ccc(Cl)cc3)n2)nc1-c1ccc2c(c1)OCO2
58 | < 80 | CCCCNc1nc(SCc2csc(-c3ccc(Cl)cc3)n2)nc(-c2ccc3c(c2)OCO3)c1C#N
59 | < 80 | CN(C)CCNc1nc(SCc2csc(-c3ccc(Cl)cc3)n2)nc(-c2ccc3c(c2)OCO3)c1C#N
60 | < 80 | N#Cc1c(NC2CCCC2)nc(SCc2csc(-c3ccc(Cl)cc3)n2)nc1-c1ccc2c(c1)OCO2
61 | < 80 | CCC(CC)Nc1nc(SCc2csc(-c3ccc(Cl)cc3)n2)nc(-c2ccc3c(c2)OCO3)c1C#N
62 | < 80 | CC(C)(C)Nc1nc(SCc2csc(-c3ccc(Cl)cc3)n2)nc(-c2ccc3c(c2)OCO3)c1C#N
63 | > 80 | N#Cc1c(N)nc(SCc2coc(-c3ccc(Cl)cc3)n2)nc1-c1ccc2c(c1)OCO2
64 | < 80 | CC(C)CCNc1nc(SCc2csc(-c3ccc(Cl)cc3)n2)nc(-c2ccc3c(c2)OCO3)c1C#N
65 | > 80 | N#Cc1c(N)nc(SCc2csc(-c3ccc(I)cc3)n2)nc1-c1ccc2c(c1)OCO2
66 | < 80 | N#Cc1c(NCC(c2ccccc2)c2ccccc2)nc(SCc2csc(-c3ccc(Cl)cc3)n2)nc1-c1ccc2c(c1)OCO2
67 | > 80 | COc1ccc(-c2nc(CSc3nc(N)c(C#N)c(-c4ccc5c(c4)OCO5)n3)cs2)cc1
68 | < 80 | N#Cc1c(NCc2ccccc2)nc(SCc2csc(-c3ccc(Cl)cc3)n2)nc1-c1ccc2c(c1)OCO2
69 | > 80 | N#Cc1c(-c2ccc3c(c2)OCO3)cc(SCc2csc(-c3ccc(Cl)cc3)n2)nc1NC1CC1
70 | > 80 | N#Cc1c(N)nc(SCc2csc(-c3ccc(C(F)(F)F)cc3)n2)nc1-c1ccc2c(c1)OCO2
71 | > 80 | CNc1nc(SCc2csc(-c3ccc(Cl)cc3)n2)cc(-c2ccc3c(c2)OCO3)c1C#N
72 | < 80 | N#Cc1c(NCCCc2ccccc2)nc(SCc2csc(-c3ccc(Cl)cc3)n2)nc1-c1ccc2c(c1)OCO2
73 | > 80 | CCNc1nc(SCc2csc(-c3ccc(Cl)cc3)n2)cc(-c2ccc3c(c2)OCO3)c1C#N
74 | > 80 | N#Cc1c(N)nc(SCc2csc(-c3ccc(F)cc3)n2)nc1-c1ccc2c(c1)OCO2
75 | > 80 | C#CCNc1nc(SCc2csc(-c3ccc(Cl)cc3)n2)cc(-c2ccc3c(c2)OCO3)c1C#N
76 | > 80 | N#Cc1c(N)nc(SCc2csc(-c3cccc(Cl)c3)n2)nc1-c1ccc2c(c1)OCO2
77 | > 80 | N#Cc1c(N)nc(SCc2csc(-c3ccccc3)n2)nc1-c1ccc2c(c1)OCO2
78 | < 80 | N#Cc1c(NCCCCc2ccccc2)nc(SCc2csc(-c3ccc(Cl)cc3)n2)nc1-c1ccc2c(c1)OCO2

— ChEMBL document CHEMBL3612021, “Structure-kinetics relationships of Capadenoson derivatives as adenosine A1 receptor agonists” (Eur J Med Chem, 2015)
